Source: ChEMBL document CHEMBL1777739, “Design, synthesis, and biological activity of novel Magmas inhibitors” (Bioorg Med Chem Lett, 2011)
Activity calls are given as the source filed them. The calls are words filed in the database; no cut-off is given here.

Key:
Saccharomyces cerevisiae [1] = experiment: Inhibition of TIM16-mediated Saccharomyces cerevisiae J47D proliferation in log phase at 100 uM measured for every 30 mins
In short: (§1)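 Log-phase S. cerevisiae J47D plated at 1.5 × 10⁴ cells/well in YEPD. Compounds in DMSO added across 0–1 mM, triplicate wells, 1% final DMSO. Cultured at 30 °C with OD600 read every 30 min. n = 3; each experiment done at least twice independently.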

Saccharomyces cerevisiae [2] = experiment: Inhibition of TIM16-mediated Saccharomyces cerevisiae J47D proliferation in log phase at 1 mM measured for every 30 mins; in short: as §1
Saccharomyces cerevisiae [3] = experiment: Inhibition of TIM16-mediated Saccharomyces cerevisiae J47D proliferation in log phase at 10 uM measured for every 30 mins; in short: as §1
Saccharomyces cerevisiae [4] = experiment: Inhibition of TIM16-mediated Saccharomyces cerevisiae J47D proliferation in log phase at 1 uM measured for every 30 mins; in short: as §1
[5] = Solubility of the compound at 1 mM; format: physicochemical; settings: 1000 µM
Saccharomyces cerevisiae [6] = experiment: Inhibition of Saccharomyces cerevisiae TIM16 N84T mutant-mediated proliferation up to 60 mins
In short: (§2)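 Yeast whose wild-type TIM16 plasmid was lost on FOA selection, carrying plasmid-borne Tim16 N84T or A104S mutants, cultured in YEPD at 30 °C. Compound added at graded concentrations in DMSO (1% final), triplicate wells. OD600 read every 30 min; compared with the wild-type plasmid strain.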

[7] = Binding affinity to Saccharomyces cerevisiae Magmas by fluorometric titration
In short: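 Intrinsic Trp/Tyr fluorescence of yeast Magmas (3 µM, unit as printed) in 50 mM Bis–Tris pH 7.1, 25 °C. Excitation 295 nm, emission read at 365 nm. Ligand titrated from 0 to […] using freshly made stock. Dilution kept ≤10% and corrected for. Kd obtained by fitting intensity versus total ligand concentration to a single-site binding equation.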

[8] = tested on: T1, Saccharomyces cerevisiae [A104S]; experiment: Inhibition of Saccharomyces cerevisiae TIM16 A104S mutant-mediated proliferation up to 60 mins; in short: as §2
T1 sequence (whole entry): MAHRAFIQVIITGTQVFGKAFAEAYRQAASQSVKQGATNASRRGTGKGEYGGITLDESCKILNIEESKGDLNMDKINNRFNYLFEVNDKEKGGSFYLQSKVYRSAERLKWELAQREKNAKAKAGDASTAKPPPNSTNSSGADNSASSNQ

Structure (SMILES) | inhibition (Saccharomyces cerevisiae [1]) | inhibition (Saccharomyces cerevisiae [2]) | inhibition (Saccharomyces cerevisiae [3]) | inhibition (Saccharomyces cerevisiae [4]) | solubility [5] | inhibition (Saccharomyces cerevisiae [6]) | Kd [7] [µM] | inhibition [8]
O=[N+]([O-])c1ccc2c(c1)C=CC(c1ccccc1)O2 (stereo not drawn) | inactive | inactive | inactive | inactive | – | – | – | –
Clc1ccc2c(c1)C=CC(c1ccccc1)O2 (stereo not drawn) | Active | – | inactive | inactive | Insoluble | – | – | –
Brc1ccc2c(c1)C=CC(c1ccccc1)O2 (stereo not drawn) | Active | Active | Active | inactive | – | – | – | –
CCC1=C(C)/C(=C/c2ccc(C(=O)NC(=N)N)cc2)CCC1(C)C | Active | Active | Active | inactive | – | inactive | 33.5 | Active
CCCCCCCCC1C=Cc2cc([N+](=O)[O-])ccc2O1 (stereo not drawn) | Active | – | inactive | inactive | Insoluble | – | – | –
